According to ChEMBL document CHEMBL1139655, “Antimicrobial beta-peptoids by a block synthesis approach” (2006):
In brackets after ≈: the same amount, converted by molar mass.

What follows are compounds tested on Escherichia coli (assay: Antimicrobial activity against Escherichia coli ATCC 25922).
Type: functional
Outline: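 Broth microdilution in trypticase soy broth; 2-fold serial dilutions giving final 512 to 1 µg/mL. Inoculum E. coli ATCC 25922 in TSB, final […] as printed. Incubated 37 °C for 24 h in plate reader, OD600 read every 20 min. MIC taken as lowest concentration preventing growth at 24 h.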
In the case of CC(=O)NCCC(=O)N(CCC(=O)N(CCCN(C)C)CCC(=O)NCCC(=O)N(CCC(=O)N(CCCN(C)C)CCC(=O)NCCC(=O)N(CCC(=O)N(CCCN(C)C)CCC(=O)NCCC(=O)N(CCC(=O)N(CCCN(C)C)CCC(=O)NCCC(=O)N(CCC(=O)N(CCCN(C)C)CCC(=O)NCCC(=O)N(CCC(=O)N(CCCN(C)C)CCC(=O)NCCC(=O)N(CCC(=O)N(CCCN(C)C)CCC(=O)N[C@@H](CCCCN)C(N)=O)CC(C)C)CC(C)C)CC(C)C)CC(C)C)CC(C)C)CC(C)C)CC(C)C, the MIC is reported as greater than 512 µg/mL. Compound CC(=O)N(CCC(=O)N(CCC(=O)N(CCCN(C)C)CCC(=O)N(CCC(=O)N(CCC(=O)N(CCCN(C)C)CCC(=O)N(CCC(=O)N(CCC(=O)N(CCCN(C)C)CCC(=O)N(CCC(=O)N(CCC(=O)N(CCCN(C)C)CCC(=O)N(CCC(=O)N(CCC(=O)N(CCCN(C)C)CCC(=O)N[C@@H](CCCCN)C(N)=O)CC(C)C)Cc1ccccc1)CC(C)C)Cc1ccccc1)CC(C)C)Cc1ccccc1)CC(C)C)Cc1ccccc1)CC(C)C)Cc1ccccc1 has an MIC of 128 µg/mL (≈ 53.1 µM). For CC(=O)N(CCC(=O)N(CCCN(C)C)CCC(=O)N(CCC(=O)N(CCC(=O)N(CCCN(C)C)CCC(=O)N(CCC(=O)N(CCC(=O)N(CCCN(C)C)CCC(=O)N(CCC(=O)N(CCC(=O)N(CCCN(C)C)CCC(=O)N(CCC(=O)N(CCC(=O)N(CCCN(C)C)CCC(=O)N(CCC(=O)N[C@@H](CCCCN)C(N)=O)CC(C)C)Cc1ccccc1)CC(C)C)Cc1ccccc1)CC(C)C)Cc1ccccc1)CC(C)C)Cc1ccccc1)CC(C)C)Cc1ccccc1, the MIC was 128 µg/mL (≈ 53.1 µM). In the case of CC(=O)N(CCC(=O)N(CCN)CCC(=O)N(CCN)CCC(=O)N(CCC(=O)N(CCN)CCC(=O)N(CCN)CCC(=O)N[C@@H](CCCCN)C(N)=O)CC(C)C)CC(C)C, the MIC is reported as greater than 512 µg/mL. In the case of CC(=O)N(CCC(=O)N(CCC(=O)N(CCCN(C)C)CCC(=O)N(CCC(=O)N(CCC(=O)N(CCCN(C)C)CCC(=O)N(CCC(=O)N(CCC(=O)N(CCCN(C)C)CCC(=O)N[C@@H](CCCCN)C(N)=O)CC(C)C)Cc1ccccc1)CC(C)C)Cc1ccccc1)CC(C)C)Cc1ccccc1, the MIC is reported as 512 µg/mL (≈ 337 µM). CC(=O)NCCC(=O)N(CCC(=O)N(CCCCN)CCC(=O)NCCC(=O)N(CCC(=O)N(CCCCN)CCC(=O)NCCC(=O)N(CCC(=O)N(CCCCN)CCC(=O)N[C@@H](CCCCN)C(N)=O)CC(C)C)CC(C)C)CC(C)C was tested, and the MIC was 512 µg/mL (≈ 424 µM). Compound CC(=O)N(CCC(=O)N(CCC(=O)N(CCCN(C)C)CCC(=O)N(CCC(=O)N(CCC(=O)N(CCCN(C)C)CCC(=O)N(CCC(=O)N(CCC(=O)N(CCCN(C)C)CCC(=O)N(CCC(=O)N(CCC(=O)N(CCCN(C)C)CCC(=O)N[C@@H](CCCCN)C(N)=O)CC(C)C)Cc1ccccc1)CC(C)C)Cc1ccccc1)CC(C)C)Cc1ccccc1)CC(C)C)Cc1ccccc1 has an MIC of 128 µg/mL (≈ 65.1 µM). In the case of CC(=O)N(CCC(=O)N(CCC(=O)N(CCCCN)CCC(=O)N[C@@H](CCCCN)C(N)=O)CC(C)C)CC(C)C, the MIC is reported as greater than 512 µg/mL. CC(=O)N(CCC(=O)N(CCCN(C)C)CCC(=O)N(CCC(=O)N(CCC(=O)N(CCCN(C)C)CCC(=O)N(CCC(=O)N(CCC(=O)N(CCCN(C)C)CCC(=O)N(CCC(=O)N(CCC(=O)N(CCCN(C)C)CCC(=O)N(CCC(=O)N(CCC(=O)N(CCCN(C)C)CCC(=O)N(CCC(=O)N(CCC(=O)N(CCCN(C)C)CCC(=O)N(CCC(=O)N[C@@H](CCCCN)C(N)=O)CC(C)C)Cc1ccccc1)CC(C)C)Cc1ccccc1)CC(C)C)Cc1ccccc1)CC(C)C)Cc1ccccc1)CC(C)C)Cc1ccccc1)CC(C)C)Cc1ccccc1 showed an MIC of 128 µg/mL (≈ 44.8 µM). CC(=O)NCCC(=O)N(CCC(=O)N(CCN)CCC(=O)NCCC(=O)N(CCC(=O)N(CCN)CCC(=O)NCCC(=O)N(CCC(=O)N(CCN)CCC(=O)NCCC(=O)N(CCC(=O)N(CCN)CCC(=O)NCCC(=O)N(CCC(=O)N(CCN)CCC(=O)N[C@@H](CCCCN)C(N)=O)CC(C)C)CC(C)C)CC(C)C)CC(C)C)CC(C)C showed an MIC of 256 µg/mL (≈ 146 µM). CC(=O)N(CCC(=O)N(CCC(=O)N(CCCCN)CCC(=O)N(CCC(=O)N(CCC(=O)N(CCCCN)CCC(=O)N[C@@H](CCCCN)C(N)=O)CC(C)C)CC(C)C)CC(C)C)CC(C)C was tested, and the MIC was greater than 512 µg/mL. Compound CC(=O)NCCC(=O)N(CCC(=O)N(CCN)CCC(=O)NCCC(=O)N(CCC(=O)N(CCN)CCC(=O)NCCC(=O)N(CCC(=O)N(CCN)CCC(=O)NCCC(=O)N(CCC(=O)N(CCN)CCC(=O)NCCC(=O)N(CCC(=O)N(CCN)CCC(=O)NCCC(=O)N(CCC(=O)N(CCN)CCC(=O)NCCC(=O)N(CCC(=O)N(CCN)CCC(=O)NCCC(=O)N(CCC(=O)N(CCN)CCC(=O)N[C@@H](CCCCN)C(N)=O)CC(C)C)CC(C)C)CC(C)C)CC(C)C)CC(C)C)CC(C)C)CC(C)C)CC(C)C has an MIC of 256 µg/mL (≈ 95.3 µM). Work on CC(=O)N(CCC(=O)N(CCC(=O)N(CCCCN)CCC(=O)N(CCC(=O)N(CCC(=O)N(CCCCN)CCC(=O)N(CCC(=O)N(CCC(=O)N(CCCCN)CCC(=O)N[C@@H](CCCCN)C(N)=O)CC(C)C)CC(C)C)CC(C)C)CC(C)C)CC(C)C)CC(C)C yielded an MIC greater than 512 µg/mL. For CC(=O)N(CCC(=O)N(CCC(=O)N(CCN)CCC(=O)N(CCC(=O)N(CCC(=O)N(CCN)CCC(=O)N(CCC(=O)N(CCC(=O)N(CCN)CCC(=O)N[C@@H](CCCCN)C(N)=O)CC(C)C)CC(C)C)CC(C)C)CC(C)C)CC(C)C)CC(C)C, the MIC was greater than 512 µg/mL. CC(=O)N(CCC(=O)N(CCC(=O)N(CCN)CCC(=O)N(CCC(=O)N(CCC(=O)N(CCN)CCC(=O)N(CCC(=O)N(CCC(=O)N(CCN)CCC(=O)N(CCC(=O)N(CCC(=O)N(CCN)CCC(=O)N[C@@H](CCCCN)C(N)=O)CC(C)C)CC(C)C)CC(C)C)CC(C)C)CC(C)C)CC(C)C)CC(C)C)CC(C)C showed an MIC of 256 µg/mL (≈ 154 µM). For CC(=O)NCCC(=O)N(CCC(=O)N(CCCCN)CCC(=O)NCCC(=O)N(CCC(=O)N(CCCCN)CCC(=O)N[C@@H](CCCCN)C(N)=O)CC(C)C)CC(C)C, the MIC was greater than 512 µg/mL. CC(=O)N(CCC(=O)N(CCCN(C)C)CCC(=O)N(CCC(=O)N(CCC(=O)N(CCCN(C)C)CCC(=O)N(CCC(=O)N(CCC(=O)N(CCCN(C)C)CCC(=O)N(CCC(=O)N[C@@H](CCCCN)C(N)=O)CC(C)C)Cc1ccccc1)CC(C)C)Cc1ccccc1)CC(C)C)Cc1ccccc1 gave an MIC of 128 µg/mL (≈ 84.1 µM). With CC(=O)NCCC(=O)N(CCC(=O)N(CCN)CCC(=O)NCCC(=O)N(CCC(=O)N(CCN)CCC(=O)NCCC(=O)N(CCC(=O)N(CCN)CCC(=O)NCCC(=O)N(CCC(=O)N(CCN)CCC(=O)NCCC(=O)N(CCC(=O)N(CCN)CCC(=O)NCCC(=O)N(CCC(=O)N(CCN)CCC(=O)NCCC(=O)N(CCC(=O)N(CCN)CCC(=O)N[C@@H](CCCCN)C(N)=O)CC(C)C)CC(C)C)CC(C)C)CC(C)C)CC(C)C)CC(C)C)CC(C)C the MIC was 128 µg/mL (≈ 53.9 µM). CC(=O)NCCC(=O)N(CCC(=O)N(CCCN(C)C)CCC(=O)NCCC(=O)N(CCC(=O)N(CCCN(C)C)CCC(=O)NCCC(=O)N(CCC(=O)N(CCCN(C)C)CCC(=O)NCCC(=O)N(CCC(=O)N(CCCN(C)C)CCC(=O)NCCC(=O)N(CCC(=O)N(CCCN(C)C)CCC(=O)NCCC(=O)N(CCC(=O)N(CCCN(C)C)CCC(=O)NCCC(=O)N(CCC(=O)N(CCCN(C)C)CCC(=O)NCCC(=O)N(CCC(=O)N(CCCN(C)C)CCC(=O)N[C@@H](CCCCN)C(N)=O)CC(C)C)CC(C)C)CC(C)C)CC(C)C)CC(C)C)CC(C)C)CC(C)C)CC(C)C showed an MIC greater than 512 µg/mL. Compound CC(=O)N(CCC(=O)N(CCC(=O)N(CCN)CCC(=O)N(CCC(=O)N(CCC(=O)N(CCN)CCC(=O)N(CCC(=O)N(CCC(=O)N(CCN)CCC(=O)N(CCC(=O)N(CCC(=O)N(CCN)CCC(=O)N(CCC(=O)N(CCC(=O)N(CCN)CCC(=O)N[C@@H](CCCCN)C(N)=O)CC(C)C)CC(C)C)CC(C)C)CC(C)C)CC(C)C)CC(C)C)CC(C)C)CC(C)C)CC(C)C)CC(C)C has an MIC of 256 µg/mL (≈ 126 µM). With CC(=O)NCCC(=O)N(CCC(=O)N(CCCN(C)C)CCC(=O)NCCC(=O)N(CCC(=O)N(CCCN(C)C)CCC(=O)NCCC(=O)N(CCC(=O)N(CCCN(C)C)CCC(=O)NCCC(=O)N(CCC(=O)N(CCCN(C)C)CCC(=O)NCCC(=O)N(CCC(=O)N(CCCN(C)C)CCC(=O)N[C@@H](CCCCN)C(N)=O)CC(C)C)CC(C)C)CC(C)C)CC(C)C)CC(C)C the MIC was greater than 512 µg/mL.
